Assay results: ChEMBL document CHEMBL3994580, “A novel class of α-glucosidase and HMG-CoA reductase inhibitors from Ganoderma leucocontextum and the anti-diabetic properties of ganomycin I in KK-Ay mice” (Eur J Med Chem, 2017)
Calls of active or inactive are those of the source. The calls are words filed in the database; no cut-off is given here.

How the values were obtained:
[1] = biological target: T1, 3-hydroxy-3-methylglutaryl-coenzyme A reductase (Sus scrofa, UniProt Q1W675); assay: (§1) Inhibition of HMG-CoA reductase in pig liver microsomes using HMG-CoA as substrate preincubated for 5 mins followed by NADPH addition measured after 15 mins by colorimetric method
T1 sequence (Q1W675 whole entry): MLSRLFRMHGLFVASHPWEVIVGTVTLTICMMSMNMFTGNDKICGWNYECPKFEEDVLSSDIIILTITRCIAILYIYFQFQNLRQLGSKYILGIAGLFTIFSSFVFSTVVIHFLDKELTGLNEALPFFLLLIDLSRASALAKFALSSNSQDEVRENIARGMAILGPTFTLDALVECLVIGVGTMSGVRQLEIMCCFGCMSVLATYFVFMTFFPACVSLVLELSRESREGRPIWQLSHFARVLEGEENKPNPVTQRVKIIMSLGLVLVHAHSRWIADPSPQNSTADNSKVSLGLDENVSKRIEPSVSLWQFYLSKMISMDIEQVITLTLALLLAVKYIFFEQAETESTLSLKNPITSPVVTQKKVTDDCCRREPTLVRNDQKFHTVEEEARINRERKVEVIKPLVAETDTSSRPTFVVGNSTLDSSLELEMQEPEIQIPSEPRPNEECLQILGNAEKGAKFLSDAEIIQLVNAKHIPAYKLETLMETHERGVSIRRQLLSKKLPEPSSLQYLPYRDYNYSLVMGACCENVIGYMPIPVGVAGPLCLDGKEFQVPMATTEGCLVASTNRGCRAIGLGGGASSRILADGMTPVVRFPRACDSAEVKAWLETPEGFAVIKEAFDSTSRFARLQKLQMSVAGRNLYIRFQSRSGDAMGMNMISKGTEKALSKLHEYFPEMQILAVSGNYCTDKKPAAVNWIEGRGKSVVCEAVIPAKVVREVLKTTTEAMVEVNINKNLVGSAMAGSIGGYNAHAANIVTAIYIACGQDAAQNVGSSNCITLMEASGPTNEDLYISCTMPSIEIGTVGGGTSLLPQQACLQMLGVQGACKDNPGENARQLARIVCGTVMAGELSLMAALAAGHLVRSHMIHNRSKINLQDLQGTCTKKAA
Procedure, shortened: (§2)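 HMG-CoA reductase activity followed by absorbance at 340 nm. Blank had potassium phosphate buffer instead of enzyme, and control had buffer instead of compound. Percent inhibition calculated from blank-corrected OD.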

[2] = Inhibition of baker's yeast alpha-glucosidase using p-nitrophenyl alpha-D-glucopyranoside as substrate preincubated for 10 mins followed by substrate addition measured for 15 mins; design: species or system Saccharomyces cerevisiae
Procedure, shortened: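 Baker's yeast α-glucosidase with pNPG, read at 405 nm. Control contained phosphate buffer in place of compound, and blank contained buffer in place of enzyme.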

[3] = Inhibition of alpha-glucosidase in rat small intestinal mucosa assessed as reduction in glucose production using p-nitrophenyl alpha-D-glucopyranoside as substrate measured after 40 mins by glucose oxidase assay
Procedure, shortened: (§3)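 Rat small intestinal mucosa enzyme. Compound in DMSO mixed with substrate (maltose, sucrose or pNPG) and enzyme in 0.1 M phosphate buffer pH 6.9, incubated 40 min. Glucose released measured by glucose oxidase kit at 550 nm. Blank lacked enzyme, control lacked compound. Percent inhibition calculated from blank-corrected OD.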

[4] = biological target: Sucrase-isomaltase, intestinal (Rattus norvegicus, UniProt P23739); assay: Inhibition of sucrase in rat small intestinal mucosa assessed as reduction in glucose production using sucrose as substrate measured after 40 mins by glucose oxidase assay; procedure, shortened: as §3
Sucrase-isomaltase, intestinal, sequence (P23739 1-1013 limits assumed): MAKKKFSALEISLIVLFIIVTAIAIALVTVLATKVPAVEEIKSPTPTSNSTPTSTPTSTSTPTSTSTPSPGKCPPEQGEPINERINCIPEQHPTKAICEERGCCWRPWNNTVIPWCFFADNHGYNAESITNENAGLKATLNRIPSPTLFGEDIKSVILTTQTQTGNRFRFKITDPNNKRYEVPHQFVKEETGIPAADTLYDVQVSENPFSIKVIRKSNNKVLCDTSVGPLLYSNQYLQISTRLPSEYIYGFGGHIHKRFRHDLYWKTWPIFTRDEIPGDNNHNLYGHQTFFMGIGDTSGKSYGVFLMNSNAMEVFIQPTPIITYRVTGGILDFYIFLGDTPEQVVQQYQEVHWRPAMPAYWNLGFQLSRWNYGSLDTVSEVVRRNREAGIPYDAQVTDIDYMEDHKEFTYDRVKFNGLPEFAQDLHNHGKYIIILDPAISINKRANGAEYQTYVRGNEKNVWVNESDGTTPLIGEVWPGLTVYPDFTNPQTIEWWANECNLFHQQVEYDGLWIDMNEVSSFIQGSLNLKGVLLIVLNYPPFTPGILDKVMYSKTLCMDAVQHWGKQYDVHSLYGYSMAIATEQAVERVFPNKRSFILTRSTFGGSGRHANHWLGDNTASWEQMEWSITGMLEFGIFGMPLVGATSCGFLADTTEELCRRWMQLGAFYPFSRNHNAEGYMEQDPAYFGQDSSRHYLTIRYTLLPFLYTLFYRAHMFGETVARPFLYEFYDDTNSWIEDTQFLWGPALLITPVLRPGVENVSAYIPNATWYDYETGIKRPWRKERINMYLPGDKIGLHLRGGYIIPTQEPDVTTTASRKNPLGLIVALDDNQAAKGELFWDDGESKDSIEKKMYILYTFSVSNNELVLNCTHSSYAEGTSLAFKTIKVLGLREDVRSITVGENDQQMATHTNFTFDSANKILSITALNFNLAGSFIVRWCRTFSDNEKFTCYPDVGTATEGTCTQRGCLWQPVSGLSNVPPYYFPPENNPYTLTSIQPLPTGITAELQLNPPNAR
Sucrase-isomaltase, intestinal, sequence (P23739 1014-1841 limits assumed): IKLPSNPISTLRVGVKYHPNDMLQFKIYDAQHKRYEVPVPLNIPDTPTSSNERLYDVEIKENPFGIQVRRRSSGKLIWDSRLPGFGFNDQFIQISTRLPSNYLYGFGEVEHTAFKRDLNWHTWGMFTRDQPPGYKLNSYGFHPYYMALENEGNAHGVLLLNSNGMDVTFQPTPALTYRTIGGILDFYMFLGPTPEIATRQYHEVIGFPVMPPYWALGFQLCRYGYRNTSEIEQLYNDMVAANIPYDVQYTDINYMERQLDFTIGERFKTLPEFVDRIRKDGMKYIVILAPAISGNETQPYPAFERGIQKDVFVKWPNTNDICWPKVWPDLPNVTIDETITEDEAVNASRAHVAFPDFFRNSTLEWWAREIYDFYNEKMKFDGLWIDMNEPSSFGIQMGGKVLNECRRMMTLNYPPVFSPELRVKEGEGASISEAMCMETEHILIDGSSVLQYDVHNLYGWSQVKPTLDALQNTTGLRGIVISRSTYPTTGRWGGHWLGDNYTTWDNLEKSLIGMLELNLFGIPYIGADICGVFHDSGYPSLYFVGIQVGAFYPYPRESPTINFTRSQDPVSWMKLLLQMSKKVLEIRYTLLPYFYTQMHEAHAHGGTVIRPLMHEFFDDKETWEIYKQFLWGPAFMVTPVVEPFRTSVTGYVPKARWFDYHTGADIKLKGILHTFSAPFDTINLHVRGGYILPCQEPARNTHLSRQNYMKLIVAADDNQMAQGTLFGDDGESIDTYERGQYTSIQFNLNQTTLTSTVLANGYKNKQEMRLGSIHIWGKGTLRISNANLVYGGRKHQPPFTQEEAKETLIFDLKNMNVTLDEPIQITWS

[5] = Inhibition of maltase in rat small intestinal mucosa assessed as reduction in glucose production using maltose as substrate measured after 40 mins by glucose oxidase assay; procedure, shortened: as §3
Saccharomyces cerevisiae = assay: Non-competitive inhibition of baker's yeast alpha-glucosidase using varying levels of p-nitrophenyl alpha-D-glucopyranoside as substrate preincubated for 10 mins followed by substrate addition measured for 15 mins by Lineweaver-Burk plot analysis
Procedure, shortened: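 Kinetics with inhibitor at 0.3 to 1 μM against α-glucosidase. pNPG at 2, 4, 6 and 8 μM. Initial velocities measured with and without inhibitor, and inhibition type assigned from Michaelis-Menten and Lineweaver-Burk plots.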

[6] = biological target: T2, 3-hydroxy-3-methylglutaryl-coenzyme A reductase (Sus scrofa) (UniProt Q1W675); assay: as §1; procedure, shortened: as §2
T2 sequence (whole entry): T1 sequence (Q1W675 whole entry)

Mus musculus [7] = assay: Antidiabetic activity in KK-Ay diabetic mouse model assessed as reduction in blood glucose level after 4 hrs fasting at 10 mg/kg/day administered via oral gavage once daily measured on day 3 post dose; format: functional, organism-based
Procedure, shortened: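 KK-Ay mice on high-fat diet, gavaged once daily (1 or 5 mg/kg; rosiglitazone 10 mg/kg). Blood glucose monitored sequentially after 4 h fasting. Mean ± SEM, n = 8, compared with the KK-Ay model group.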

Mus musculus [8] = assay: Antidiabetic activity in KK-Ay diabetic mouse model assessed as reduction in free diet blood glucose level at 10 mg/kg/day administered via oral gavage once daily measured on day 3 post dose; format: functional, organism-based
Procedure, shortened: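 Non-fasted (free diet) blood glucose was tracked serially in high-fat-fed KK-Ay mice given daily gavage doses (1 or 5 mg/kg; rosiglitazone 10 mg/kg). Mean ± SEM, n = 8.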

Mus musculus [9] = assay: Antidiabetic activity in KK-Ay diabetic mouse model assessed as reduction in HbA1C level at 10 mg/kg/day administered via oral gavage once daily for 21 days; format: functional, organism-based
Mus musculus [10] = assay: Toxicity in KK-Ay diabetic mouse model assessed as changes in body weight at 10 mg/kg/day administered via oral gavage once daily for 21 days measured every 3 days during compound dosing; format: organism-based; details: in vivo
Procedure, shortened: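 In high-fat-fed KK-Ay mice gavaged once daily for 21 days, individual body weight and cage food consumption were recorded every 3 days. Mean ± SEM, n = 8.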

Mus musculus [11] = assay: Antidiabetic activity in KK-Ay diabetic mouse model assessed as reduction in serum insulin level at 10 mg/kg/day administered via oral gavage once daily for 21 days; format: functional, organism-based
Procedure, shortened: (§4)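 Male KK-Ay mice (8 weeks old) on high-fat diet with water ad libitum, dosed by gavage once daily for 21 days (1 or 5 mg/kg test; rosiglitazone 10 mg/kg); female C57BL/6J mice as normal controls. Blood collected at study end. Serum lipids, insulin and glucose measured per cited method. ISI calculated from fasting blood glucose and fasting insulin. Mean ± SEM, n = 7-8.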

Mus musculus [12] = assay: Antidiabetic activity in KK-Ay diabetic mouse model assessed as increase in insulin sensitivity index at 10 mg/kg/day administered via oral gavage once daily for 21 days; format: functional, organism-based; procedure, shortened: as §4
Mus musculus [13] = assay: Antidiabetic activity in KK-Ay diabetic mouse model assessed as reduction in blood glucose level at 10 mg/kg/day administered via oral gavage once daily for 21 days measured at 30 to 60 mins post glucose challenge by oral glucose tolerance test; format: functional, organism-based
Procedure, shortened: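 OGTT on day 21 of daily gavage dosing in KK-Ay mice. Blood glucose read at time points including 30 and 60 min, and the AUC was calculated. Mean ± SEM, n = 8.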

Mus musculus [14] = assay: Antidiabetic activity in KK-Ay diabetic mouse model assessed as reduction in blood glucose level at 10 mg/kg/day administered via oral gavage once daily measured on day 19 at 30 to 60 mins post insulin challenge by insulin tolerance test; format: functional, organism-based
Procedure, shortened: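 ITT on day 19 of treatment: after 4 h fasting, insulin 0.6 U·kg-1 given intraperitoneally. Glycaemia was sampled from the tail tip before and at set times after injection, and the AUC was computed. Mean ± SEM, n = 8.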

Mus musculus [15] = assay: Hypolipidemic activity in KK-Ay diabetic mouse model assessed as reduction in serum NEFA level at 10 mg/kg/day administered via oral gavage once daily for 21 days; format: functional, organism-based; procedure, shortened: as §4
Mus musculus [16] = assay: Hypolipidemic activity in KK-Ay diabetic mouse model assessed as reduction in serum triglyceride level at 10 mg/kg/day administered via oral gavage once daily for 21 days; format: functional, organism-based; procedure, shortened: as §4
Mus musculus [17] = assay: Hypolipidemic activity in KK-Ay diabetic mouse model assessed as reduction in serum total cholesterol level at 10 mg/kg/day administered via oral gavage once daily for 21 days; format: functional, organism-based; procedure, shortened: as §4
Mus musculus [18] = assay: Hypoglycemic activity in KK-Ay diabetic mouse model assessed as increase in liver hepatic glycogen level at 10 mg/kg/day administered via oral gavage once daily for 4 weeks; format: functional, organism-based
Mus musculus [19] = assay: Effect on serum AST level in KK-Ay diabetic mouse model at 10 mg/kg/day administered via oral gavage once daily for 21 days; format: functional, organism-based; procedure, shortened: as §4
Mus musculus [20] = assay: Decrease in hepatocyte hypertrophy in KK-Ay diabetic mouse model at 10 mg/kg/day administered via oral gavage once daily for 21 days by haematoxylin and eosin staining based microscopic or morphometric method; format: functional, organism-based
Procedure, shortened: (§5)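 At study end, liver and abdominal white adipose tissue were fixed in 10% formaldehyde PBS (pH 7.4), paraffin-embedded, sectioned and stained with haematoxylin/eosin. Sections were assessed by microscopy or morphometry at 20×.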

Mus musculus [21] = assay: Decrease in lipid droplet accumulation in liver in KK-Ay diabetic mouse model at 10 mg/kg/day administered via oral gavage once daily for 21 days by haematoxylin and eosin staining based microscopic or morphometric method; format: functional, organism-based; procedure, shortened: as §5
Mus musculus [22] = assay: Decrease in size of adipocytes in abdominal white adipose tissue in KK-Ay diabetic mouse model at 10 mg/kg/day administered via oral gavage once daily for 21 days by haematoxylin and eosin staining based microscopic or morphometric method; format: functional, organism-based; procedure, shortened: as §5

Compound | IC50 [1] [µM] | IC50 [2] [µM] | IC50 [3] [µM] | IC50 [4] [µM] | IC50 [5] [µM] | inhibition (Saccharomyces cerevisiae) | inhibition [6] | also measured
CC(C)=CCC/C(C)=C/CCC(CC(=O)c1cc(O)ccc1O)C(=O)O (stereo unspecified) [FORNICIN C] | > 100 | 32.1 | 61.2 | > 100 | 46.2 | Active |  | 
C[C@H]1O[C@H](O[C@H]2[C@H](O)[C@@H](O)[C@@H](O[C@H]3[C@H](O)[C@@H](O)C(O)O[C@@H]3CO)O[C@@H]2CO)[C@H](O)[C@@H](O)[C@@H]1N[C@H]1C=C(CO)[C@@H](O)[C@H](O)[C@H]1O (stereo partly specified) [ACARBOSE] |  | 273 |  |  |  |  |  | 
C/C1=C/CC/C(=C/Cc2cc(O)ccc2O)C(=O)OC(C)(C)[C@H](O)CC1 | > 100 | 6.3 | 3.6 | > 100 | 45.8 | Active |  | 
CC(C)=CCC/C(C)=C/CC/C(=C/Cc1cc(O)ccc1O)C(=O)O [GANOMYCIN B] | 29.3 | 1.6 | 5.9 | 35.5 | 17.8 | Active | Dose-dependent effect | 
C/C(C=O)=C\CC/C(C)=C/CCC1=C[C@H](c2cc(O)ccc2O)OC1=O | > 100 | 12.7 | 15.8 | > 100 | 80.1 | Active |  | 
CN(CCOc1ccc(CC2SC(=O)NC2=O)cc1)c1ccccn1 (stereo unspecified) [ROSIGLITAZONE] |  |  |  |  |  |  |  | Activity (Mus musculus [7]): Active; Activity (Mus musculus [8]): Active; Activity (Mus musculus [9]): Active; Activity (Mus musculus [10]): Toxic; Activity (Mus musculus [11]): Active; Activity (Mus musculus [12]): Active; Activity (Mus musculus [13]): Active; Activity (Mus musculus [14]): Active; Activity (Mus musculus [15]): Active; Activity (Mus musculus [16]): Active; Activity (Mus musculus [17]): Active; Activity (Mus musculus [18]): inactive; Activity (Mus musculus [19]): inactive; Activity (Mus musculus [20]): inactive; Activity (Mus musculus [21]): inactive; Activity (Mus musculus [22]): Active
CC(C)=CCC/C(C)=C/CC/C(=C/C(=O)c1cc(O)ccc1O)C(=O)O | 45.2 | 3.2 | 6.4 | > 100 | 18.1 | Active | Dose-dependent effect | 
COC1(c2cc(O)ccc2O)C=C(CC/C=C(\C)CC/C=C(\C)C=O)C(=O)O1 (stereo unspecified) | 56.9 | 10.2 | 15.8 | > 100 | 23.8 | Active | Dose-dependent effect | 
CC(C)=CCC/C(C)=C/CC/C(=C\Cc1cc(O)ccc1O)C(=O)O | > 100 | > 100 | > 100 | > 100 | > 100 |  |  | 
